Test [1] deals with Cyclin-dependent kinase 4/cyclin D1 (Homo sapiens, UniProt P11802). The test is described as follows: Inhibition of CDK4/cyclin-D1 (unknown origin). It counts as protein-complex assay. The essentials: (§1)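 Biochemical (cell-free) assay within a panel of 24 protein kinases. Results reported as IC50 values. Procedure as described in earlier work.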
For test [2], the target named is Epidermal growth factor receptor (Homo sapiens, UniProt P00533). As to the kind of experiment: Inhibition of EGFR (unknown origin). The essentials:
as §1

Test [3] concerns the target T1, Receptor-type tyrosine-protein kinase FLT3 (Homo sapiens, UniProt P36888).
T1 sequence (P36888 whole entry): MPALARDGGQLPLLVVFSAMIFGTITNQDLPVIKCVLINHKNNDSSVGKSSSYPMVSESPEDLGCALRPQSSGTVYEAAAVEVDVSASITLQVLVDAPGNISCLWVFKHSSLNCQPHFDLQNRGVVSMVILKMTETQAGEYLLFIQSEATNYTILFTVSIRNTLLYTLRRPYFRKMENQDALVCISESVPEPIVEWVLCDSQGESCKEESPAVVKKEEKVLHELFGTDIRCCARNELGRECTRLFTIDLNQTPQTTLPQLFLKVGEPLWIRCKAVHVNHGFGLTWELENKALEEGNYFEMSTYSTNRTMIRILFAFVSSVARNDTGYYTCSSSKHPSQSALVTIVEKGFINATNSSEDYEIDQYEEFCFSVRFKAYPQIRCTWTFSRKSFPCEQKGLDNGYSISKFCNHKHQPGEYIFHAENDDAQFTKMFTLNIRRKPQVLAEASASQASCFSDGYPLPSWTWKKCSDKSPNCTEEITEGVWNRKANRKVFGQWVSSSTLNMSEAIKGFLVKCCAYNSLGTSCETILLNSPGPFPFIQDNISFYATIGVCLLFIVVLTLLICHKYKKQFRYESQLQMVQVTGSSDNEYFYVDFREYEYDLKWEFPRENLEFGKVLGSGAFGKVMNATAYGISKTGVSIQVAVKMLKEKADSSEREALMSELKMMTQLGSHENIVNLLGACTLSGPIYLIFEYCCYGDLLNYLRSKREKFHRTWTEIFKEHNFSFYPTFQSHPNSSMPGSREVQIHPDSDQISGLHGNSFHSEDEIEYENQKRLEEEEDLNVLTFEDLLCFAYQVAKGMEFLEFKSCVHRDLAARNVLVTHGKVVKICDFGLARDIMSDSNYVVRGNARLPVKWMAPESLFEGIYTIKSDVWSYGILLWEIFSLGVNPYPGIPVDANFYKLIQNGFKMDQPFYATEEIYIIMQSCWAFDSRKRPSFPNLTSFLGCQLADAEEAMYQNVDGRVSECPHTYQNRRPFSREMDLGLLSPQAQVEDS
The test is described as follows: Inhibition of FLT3 (unknown origin). The essentials:
(§2)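 Biochemical (cell-free) assay using a panel of 24 protein kinases. The read-out was the IC50.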

Test [4] deals with L5178Y. The test is described as follows: Cytotoxicity against mouse L5178Y cells assessed as inhibition of cell proliferation by MTT assay. It counts as functional, cell-based. On the technique in general: Tetrazolium dyes change colour on reduction, which living cells bring about.
Test [5] concerns the target Receptor tyrosine-protein kinase erbB-2 (Homo sapiens, UniProt P04626). The test is described as follows: Inhibition of ERBB2 (unknown origin). A digest of the protocol: as §1
The target in test [6] is Mitogen-activated protein kinase kinase kinase 8 (Homo sapiens, UniProt P41279). As to the kind of experiment: Inhibition of COT (unknown origin). The essentials:
as §2

Test [7] has as its target T2, Aurora kinase A (Homo sapiens, UniProt O14965).
T2 sequence (O14965 whole entry): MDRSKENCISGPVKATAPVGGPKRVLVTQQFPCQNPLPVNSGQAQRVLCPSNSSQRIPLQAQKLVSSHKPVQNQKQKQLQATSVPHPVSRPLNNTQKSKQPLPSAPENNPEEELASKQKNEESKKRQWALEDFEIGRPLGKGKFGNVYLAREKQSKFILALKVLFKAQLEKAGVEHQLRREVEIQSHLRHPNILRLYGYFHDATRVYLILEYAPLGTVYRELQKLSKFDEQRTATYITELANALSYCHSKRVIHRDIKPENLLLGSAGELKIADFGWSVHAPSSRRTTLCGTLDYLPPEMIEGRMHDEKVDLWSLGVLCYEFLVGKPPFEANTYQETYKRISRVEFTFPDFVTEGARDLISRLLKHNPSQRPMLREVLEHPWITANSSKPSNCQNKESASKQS
As to the kind of experiment: Inhibition of aurora-A (unknown origin). A digest of the protocol: as §1

Test [8] addresses Aurora kinase B (Homo sapiens, UniProt Q96GD4). As to the kind of experiment: Inhibition of aurora-B (unknown origin). A digest of the protocol: as §1

In general, IC50 refers to the concentration at which inhibition is half-maximal.

Chain of Cyclin-dependent kinase 4/cyclin D1 (P11802 whole entry): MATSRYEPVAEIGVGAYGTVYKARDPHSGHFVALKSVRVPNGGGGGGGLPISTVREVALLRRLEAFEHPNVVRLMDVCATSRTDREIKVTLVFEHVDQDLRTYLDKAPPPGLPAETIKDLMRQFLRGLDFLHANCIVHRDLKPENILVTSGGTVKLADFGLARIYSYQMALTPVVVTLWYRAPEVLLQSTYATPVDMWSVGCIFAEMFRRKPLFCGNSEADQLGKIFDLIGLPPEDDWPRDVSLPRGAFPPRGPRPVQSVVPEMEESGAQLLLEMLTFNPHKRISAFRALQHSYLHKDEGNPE
Chain of Cyclin-dependent kinase 4/cyclin D1 (P24385 whole entry, further chain): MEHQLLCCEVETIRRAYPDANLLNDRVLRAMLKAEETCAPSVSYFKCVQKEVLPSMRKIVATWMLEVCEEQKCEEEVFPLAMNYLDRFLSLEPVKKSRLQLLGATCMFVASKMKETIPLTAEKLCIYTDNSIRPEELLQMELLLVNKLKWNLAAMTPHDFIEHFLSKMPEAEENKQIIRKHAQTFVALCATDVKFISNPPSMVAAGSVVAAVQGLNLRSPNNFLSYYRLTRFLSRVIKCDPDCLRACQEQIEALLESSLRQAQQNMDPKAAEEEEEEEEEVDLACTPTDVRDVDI
Chain of Epidermal growth factor receptor (P00533 whole entry): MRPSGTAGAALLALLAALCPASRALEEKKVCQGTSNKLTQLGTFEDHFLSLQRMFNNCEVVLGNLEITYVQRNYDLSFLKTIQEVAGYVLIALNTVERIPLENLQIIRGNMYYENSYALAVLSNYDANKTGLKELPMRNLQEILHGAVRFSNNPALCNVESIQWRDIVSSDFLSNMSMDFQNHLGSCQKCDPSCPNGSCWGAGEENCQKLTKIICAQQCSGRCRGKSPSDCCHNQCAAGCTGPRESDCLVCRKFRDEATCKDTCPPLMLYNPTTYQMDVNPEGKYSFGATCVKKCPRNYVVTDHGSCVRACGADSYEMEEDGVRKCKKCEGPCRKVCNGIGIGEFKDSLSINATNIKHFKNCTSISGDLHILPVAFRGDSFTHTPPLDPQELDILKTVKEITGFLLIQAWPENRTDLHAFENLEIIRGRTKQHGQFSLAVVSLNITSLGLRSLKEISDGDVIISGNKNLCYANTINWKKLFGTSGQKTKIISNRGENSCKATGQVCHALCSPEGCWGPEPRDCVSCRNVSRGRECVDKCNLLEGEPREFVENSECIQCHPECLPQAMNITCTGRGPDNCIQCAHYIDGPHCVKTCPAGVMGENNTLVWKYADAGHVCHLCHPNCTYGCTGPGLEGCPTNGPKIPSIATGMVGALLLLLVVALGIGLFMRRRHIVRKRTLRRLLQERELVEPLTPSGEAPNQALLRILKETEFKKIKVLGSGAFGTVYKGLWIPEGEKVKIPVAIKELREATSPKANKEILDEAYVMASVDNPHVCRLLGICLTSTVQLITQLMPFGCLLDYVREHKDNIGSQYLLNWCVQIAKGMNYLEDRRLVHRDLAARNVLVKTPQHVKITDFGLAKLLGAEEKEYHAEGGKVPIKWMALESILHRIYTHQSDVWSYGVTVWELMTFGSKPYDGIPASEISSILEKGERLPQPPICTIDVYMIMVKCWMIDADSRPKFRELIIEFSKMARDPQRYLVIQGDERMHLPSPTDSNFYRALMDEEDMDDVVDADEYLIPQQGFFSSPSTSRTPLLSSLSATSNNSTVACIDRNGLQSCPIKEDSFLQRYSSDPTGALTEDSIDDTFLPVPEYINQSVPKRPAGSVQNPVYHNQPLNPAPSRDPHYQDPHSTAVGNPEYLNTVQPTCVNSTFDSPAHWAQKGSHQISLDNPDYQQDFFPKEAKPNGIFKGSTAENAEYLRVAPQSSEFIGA
Chain of Receptor tyrosine-protein kinase erbB-2 (P04626 whole entry): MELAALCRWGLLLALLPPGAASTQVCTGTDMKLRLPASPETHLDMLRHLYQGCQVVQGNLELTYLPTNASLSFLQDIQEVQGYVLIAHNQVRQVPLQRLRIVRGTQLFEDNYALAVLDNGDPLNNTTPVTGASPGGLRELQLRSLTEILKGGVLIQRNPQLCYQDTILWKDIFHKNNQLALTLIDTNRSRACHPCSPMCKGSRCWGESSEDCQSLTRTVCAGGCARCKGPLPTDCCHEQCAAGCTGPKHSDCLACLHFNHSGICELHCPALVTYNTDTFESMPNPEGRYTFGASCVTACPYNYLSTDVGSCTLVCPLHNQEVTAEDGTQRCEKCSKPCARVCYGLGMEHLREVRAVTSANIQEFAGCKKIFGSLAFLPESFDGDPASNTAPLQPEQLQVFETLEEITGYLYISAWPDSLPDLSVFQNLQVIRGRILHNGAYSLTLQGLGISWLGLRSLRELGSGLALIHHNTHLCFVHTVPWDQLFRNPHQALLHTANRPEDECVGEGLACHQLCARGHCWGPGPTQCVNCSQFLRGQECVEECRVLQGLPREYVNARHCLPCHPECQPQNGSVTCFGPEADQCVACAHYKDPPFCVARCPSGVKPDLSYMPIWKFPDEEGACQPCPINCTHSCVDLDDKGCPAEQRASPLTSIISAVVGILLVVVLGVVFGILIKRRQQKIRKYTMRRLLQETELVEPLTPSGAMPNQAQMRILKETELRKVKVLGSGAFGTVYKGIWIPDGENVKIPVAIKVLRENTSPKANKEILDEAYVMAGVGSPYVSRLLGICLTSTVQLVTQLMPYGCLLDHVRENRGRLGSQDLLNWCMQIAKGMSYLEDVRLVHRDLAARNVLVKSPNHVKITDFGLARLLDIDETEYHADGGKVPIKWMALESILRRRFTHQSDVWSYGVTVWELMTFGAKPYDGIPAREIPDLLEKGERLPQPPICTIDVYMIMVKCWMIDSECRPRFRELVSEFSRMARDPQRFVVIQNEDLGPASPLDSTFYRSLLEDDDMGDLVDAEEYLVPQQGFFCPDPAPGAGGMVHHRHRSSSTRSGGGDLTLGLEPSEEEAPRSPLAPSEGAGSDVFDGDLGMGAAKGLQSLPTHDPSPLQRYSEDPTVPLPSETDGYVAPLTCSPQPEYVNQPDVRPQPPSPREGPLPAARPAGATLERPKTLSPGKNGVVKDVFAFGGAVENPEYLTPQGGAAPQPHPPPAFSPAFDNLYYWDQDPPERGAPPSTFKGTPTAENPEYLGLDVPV
Chain of Aurora kinase B (Q96GD4 whole entry): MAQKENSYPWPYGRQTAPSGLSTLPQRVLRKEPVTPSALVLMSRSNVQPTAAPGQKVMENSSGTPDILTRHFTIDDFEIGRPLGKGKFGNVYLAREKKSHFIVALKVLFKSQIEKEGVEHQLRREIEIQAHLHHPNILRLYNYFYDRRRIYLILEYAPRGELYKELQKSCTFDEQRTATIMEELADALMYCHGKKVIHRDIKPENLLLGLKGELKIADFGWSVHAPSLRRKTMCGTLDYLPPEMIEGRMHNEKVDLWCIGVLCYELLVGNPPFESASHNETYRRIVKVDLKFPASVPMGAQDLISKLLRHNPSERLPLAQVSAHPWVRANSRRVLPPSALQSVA
Chain of Mitogen-activated protein kinase kinase kinase 8 (P41279 whole entry): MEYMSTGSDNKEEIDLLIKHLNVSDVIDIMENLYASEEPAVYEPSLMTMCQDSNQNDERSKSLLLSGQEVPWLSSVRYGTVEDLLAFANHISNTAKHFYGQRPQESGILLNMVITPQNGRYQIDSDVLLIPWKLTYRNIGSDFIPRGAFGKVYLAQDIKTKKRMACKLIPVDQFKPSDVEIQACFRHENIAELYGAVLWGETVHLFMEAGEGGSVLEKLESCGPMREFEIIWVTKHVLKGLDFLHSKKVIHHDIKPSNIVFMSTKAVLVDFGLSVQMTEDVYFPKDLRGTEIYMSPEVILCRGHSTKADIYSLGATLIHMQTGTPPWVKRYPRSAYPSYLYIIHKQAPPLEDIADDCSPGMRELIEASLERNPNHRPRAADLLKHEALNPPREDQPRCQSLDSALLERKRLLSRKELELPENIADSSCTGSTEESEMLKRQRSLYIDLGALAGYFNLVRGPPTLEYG

As for `O=C1NCCc2cc(Br)c(O)c(c2)Oc2c(Br)cc(cc2Br)CCNC(=O)/C(=N/O)Cc2cc(Br)c(O)c(c2)Oc2c(Br)cc(cc2Br)C/C1=N\O` [BASTADIN 6], the half-inhibitory concentration (IC50) in test [1] came out at 3600 nM; in test [2] it was 2000 nM; in test [3], 5300 nM; in test [4] it was 1500 nM; in test [5], 7000 nM; in test [6], 4800 nM. In addition, the IC50 in test [7] was 1700 nM; in test [8], 2900 nM.

For the compound `O=C1N/C=C/c2ccc(c(Br)c2)Oc2cc(ccc2O)CCNC(=O)/C(=N/O)Cc2cc(Br)c(c(Br)c2)Oc2cc(cc(Br)c2O)C/C1=N\O` [BASTADIN 11], in test [4], the half-inhibitory concentration (IC50) was determined as 3700 nM.

For the compound `O=C1NCCc2ccc(O)c(c2)Oc2c(Br)cc(cc2Br)CCNC(=O)/C(=N/O)Cc2cc(Br)c(O)c(c2)Oc2c(Br)cc(cc2Br)C/C1=N\O` [BASTADIN 16], the IC50 is 4000 nM in test [1]; 2900 nM in test [2]; 1900 nM in test [4]; 4500 nM in test [5]; 1300 nM in test [7]; 1600 nM in test [8].

The values are drawn from ChEMBL document CHEMBL2331160, “Trimeric hemibastadin congener from the marine sponge Ianthella basta” (J Nat Prod, 2013).
